Measured values from article PMC10586269 (ACS Omega, 2023).
Marks after values point to notes of the source that are not given here.

Experiments:
[1] = target: T1, PfHsp90-NTD (Plasmodium falciparum, UniProt Q8IC05); test: Competition binding, FITC-geldanamycin fluorescence polarization assay, PfHsp90; settings: read-out: FP inhibition % PfHsp90 [10 μM]
In short: (§1)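 Ni-affinity-purified Hsp90 N-terminal domain (PfHsp90-NTD or human Hsp90β-NTD, expressed in E. coli), 100 nM final, mixed with 5 nM FITC-geldanamycin. FP read at 480 nm excitation and 535 nm emission, converted to percent bound FITC-GDA versus the DMSO control.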

[2] = target: human Hsp90β-NTD (Homo sapiens, UniProt P08238); type: binding; settings: 10 μM compound, FITC-GDA displacement
In short: as §1

[3] = target: T1, PfHsp90-NTD; test: Equilibrium binding kinetics by MP-SPR
In short: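 PfHsp90-NTD (20 μg/mL) was immobilised by amine coupling on a carboxymethyl dextran gold chip for multiparametric SPR. Running buffer was PBS with 0.005% Tween 20 and 20 mM EDTA, pH 7.4. Test compound (0–2000/5000 nM) was injected at 50 μL/min, with association for 1 min and dissociation for 9 min at room temperature. Signals were subtracted against a protein-free reference channel and buffer blanks.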

T1 sequence (Q8IC05 1-215): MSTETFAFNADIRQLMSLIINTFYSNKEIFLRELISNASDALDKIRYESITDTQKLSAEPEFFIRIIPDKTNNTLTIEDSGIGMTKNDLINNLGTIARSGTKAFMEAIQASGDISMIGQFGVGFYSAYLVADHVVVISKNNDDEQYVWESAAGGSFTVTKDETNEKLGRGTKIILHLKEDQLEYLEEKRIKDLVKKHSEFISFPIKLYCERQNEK
human Hsp90β-NTD, sequence (P08238 1-226): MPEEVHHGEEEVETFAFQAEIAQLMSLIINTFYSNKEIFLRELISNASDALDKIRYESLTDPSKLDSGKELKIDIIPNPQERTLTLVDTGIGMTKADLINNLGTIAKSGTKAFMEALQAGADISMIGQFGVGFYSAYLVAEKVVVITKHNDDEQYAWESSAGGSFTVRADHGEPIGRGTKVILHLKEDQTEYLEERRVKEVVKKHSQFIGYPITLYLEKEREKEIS

In the case of `COc1ccc2c(c1)[nH]c1c(C)nccc12` [harmine], the inhibition at 10 µM [1] is reported as 7 ± 6%, the “FP inhibition% human Hsp90 [10 μM]” value [2] is reported as “no inhibition” and the Kd ([3]; KD, Kd/Ka) is reported as 1820 ± 100 nM. The Ka ([3]; association) was 17.6 ± 14.9 1/Ms (×10^3) and the Kd ([3]; dissociation rate) was 3.20 ± 4.8 1/s (×10^–6).
